# In the library only some 12% were active in any assay of this set; here they are far more common.
# CHOP inh = blocks CHOP induction under ER stress; 220,000 tested, 3.8% active; CHO-K1 CHOP-promoter luciferase, tunicamycin-induced, 15-18 h; inhibition, % at 10 µM;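 active = compounds that reduced the stress-induced luciferase reporter signal by more than about 70% of percent inhibition, limit read from the data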;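 note: 0% = tunicamycin plus vehicle and 100% = wells without tunicamycin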
# PKD1 kinase inh = inhibitors of human PKD1 kinase | AID 797 | PKD1 kinase fluorescence polarization assay | 200,000 tested, 0.056% active | inhibition, % (concentration not given with the values)
# Target sequence (Q15139 whole entry, looked up): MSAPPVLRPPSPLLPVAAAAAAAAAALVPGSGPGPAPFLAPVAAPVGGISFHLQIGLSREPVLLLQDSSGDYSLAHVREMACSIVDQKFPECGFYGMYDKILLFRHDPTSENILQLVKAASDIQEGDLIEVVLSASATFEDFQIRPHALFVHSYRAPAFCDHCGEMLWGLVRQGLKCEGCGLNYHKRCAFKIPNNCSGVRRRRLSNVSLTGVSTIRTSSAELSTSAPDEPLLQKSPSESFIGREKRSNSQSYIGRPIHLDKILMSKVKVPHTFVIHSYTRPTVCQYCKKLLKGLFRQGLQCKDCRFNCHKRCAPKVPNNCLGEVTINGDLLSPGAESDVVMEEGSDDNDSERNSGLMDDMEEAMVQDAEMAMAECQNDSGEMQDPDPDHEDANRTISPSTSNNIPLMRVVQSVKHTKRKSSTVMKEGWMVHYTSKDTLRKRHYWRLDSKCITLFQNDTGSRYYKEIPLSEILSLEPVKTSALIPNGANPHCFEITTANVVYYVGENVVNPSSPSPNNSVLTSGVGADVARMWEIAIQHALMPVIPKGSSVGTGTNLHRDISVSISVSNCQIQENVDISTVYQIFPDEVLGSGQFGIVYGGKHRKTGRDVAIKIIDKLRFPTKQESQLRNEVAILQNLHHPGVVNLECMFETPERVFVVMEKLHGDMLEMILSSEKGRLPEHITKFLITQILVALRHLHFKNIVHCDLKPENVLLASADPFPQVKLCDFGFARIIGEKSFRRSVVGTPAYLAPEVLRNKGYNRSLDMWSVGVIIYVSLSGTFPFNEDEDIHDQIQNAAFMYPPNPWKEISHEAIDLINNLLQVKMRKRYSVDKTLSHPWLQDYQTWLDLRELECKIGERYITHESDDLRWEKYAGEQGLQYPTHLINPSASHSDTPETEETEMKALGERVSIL
# L major viab = reduces viability of Leishmania major promastigotes. inhibition, % at 10 µM. 200,000 tested, 9% active. resazurin fluorescence viability;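 note: promastigotes grown with compound for 44 hours at 28 °C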
# Rad51 HR inh = blocks human Rad51 in homologous recombination. Q06609. hRad51 DNA strand exchange, fluorescence dequenching. inhibition, % at 10 µM. 200,000 tested, 0.085% active;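 active = inhibition above 40% at the single screening dose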;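 note: 0% = DMSO control wells and 100% = blanks with heterologous ssDNA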
#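 Test system: preformed human Rad51 ssDNA filaments. Compound dosing: single dose, 10 µM final compound. Incubation: filaments 15 min 37 °C, then compound 30 min. Technique: FRET fluorescence dequenching, excitation 485 nm, emission 520 nm. Read-out basis: percent inhibition from fluorescence, normalised to plate control and blank means. Benchmarks: plate controls and plate blanks.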
# Arbovirus anti = arbovirus infection inhibition; arbovirus infection cell-based antiviral screen; inhibition, % at 10 µM; 200,000 tested, 0.37% active; in the data active = inhibition above about 30%
# Wee1 degr inh = human Wee1 degradation inhibition, primary screen. P30291. HeLa Luc-Wee1K328M stability, luciferase luminescence; 100% = proteasome inhibitor MG132 effect. reporter increase, % at 5 µM. 220,000 tested, 1.2% active. AID 1321;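 active = activation above the mean of all tested compounds plus 3 SD, set per screening run, cut at about 8.8% in these data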;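 note: cells exposed to compound for 20 h before luminescence read; 0% = DMSO alone and 100% = MG132 at 30 µM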
# Active calls of the source: *; . = no result shown. Cut-off read from the data, not from the text of the source, unless noted: active = inhibition above about 50%; inactive = the rest.
SMILES,CHOP inh,PKD1 kinase inh,L major viab,Rad51 HR inh,Arbovirus anti,Wee1 degr inh
Cc1cc(Cl)cc(Br)c1OCCNCC(C)O (stereo unspecified),5,6,5,3,-12,4
CC(C)(C)c1ccc(C(=O)NNC(=S)NCC2CCCO2)cc1 (stereo unspecified),-7,-6,-6,6,12,-2
Cc1[nH]c2ccccc2c1C(c1ccncc1)N1CCN(c2ccc(F)cc2)CC1 (stereo unspecified),26,-2,99*,-8,15,0
C/C(=N/Nc1cc(-c2ccccc2)nc(-c2ccccc2)n1)c1ccc(O)cc1,75*,1,89*,2,-32,-2
COc1ccc(NC(=O)CC2C(=O)N(c3cccc(OC)c3)C(=O)N2CCC(C)C)cc1 (stereo unspecified),22,-2,1,-4,-6,-2
CCc1ccccc1S(=O)(=O)Cc1ccc(C(=O)NCc2ccc3c(c2)OCO3)o1,87*,-2,8,0,0,0
Cc1cc(OC(=O)c2cc(F)c(F)cc2Cl)nc(C)n1,-21,-17,-3,-4,-8,0
S=C(CN1CCCC1=S)NCCc1ccccc1,1,.,.,.,.,5
COc1ccc(C(=O)NCC(c2cccnc2)N2CCN(c3ccccc3OC)CC2)cc1OC (stereo unspecified),-4,4,74*,.,-6,-3
COc1cc(C(=O)NC(=S)NNC(=O)c2cnccn2)cc(OC)c1OC,68,4,100*,1,-39,0
CCN1CCN(C(=S)c2ccc(Cl)cc2)CC1,3,-3,88*,2,-2,-1
C/C(N)=C(/C#N)C(=O)COC(=O)c1cc(S(=O)(=O)N2CCCCC2)ccc1C,17,-7,71*,.,-1,0
CCc1nnc(NC(=O)CCc2ccc(C)o2)s1,75*,1,-4,-1,0,-1
CCOC(=O)c1c(NC(=O)C2C3CCC(O3)C2C(=O)O)sc2c1CCC(CC)C2 (stereo unspecified),-12,-7,-8,4,-11,0
Clc1cccc(N/N=C/c2ccc(N3CCOCC3)cc2)c1,26,0,83*,3,-36,2
CCN1CCN(Cc2nc3c(c(=O)n(C)c(=O)n3C)n2Cc2cccc3ccccc23)CC1,-7,-4,92*,3,-5,-2
O=C(COC(=O)C1CCN(S(=O)(=O)c2cccs2)CC1)NCc1ccc(F)cc1,14,.,.,-5,.,1
Cc1ccn2c(Nc3ccccc3C)c(-c3ccccn3)nc2c1,88*,-1,101*,-25,-26,5
Cc1ccc(C(CCNC(C)c2cccs2)c2ccco2)cc1 (stereo unspecified),0,.,.,3,.,8
Cn1cnnc1Sc1ccc(C(=O)NCCC23CC4CC(CC(C4)C2)C3)cc1[N+](=O)[O-],5,-3,51*,6,-25,0
O=C(CSc1ccc(Cl)cc1)N1CCN(c2ccc([N+](=O)[O-])cc2Cl)CC1,78*,1,0,4,11,2
COc1cc(C2N=C(c3ccccc3)NO2)cc(Br)c1O (stereo unspecified),-1,-8,-11,-6,35*,4
COC(=O)c1sc(N)c(C(=O)OC)c1COC(=O)C1CC(=O)N(Cc2ccco2)C1 (stereo unspecified),-3,-9,51*,.,-25,0
N=c1n(CC(=O)c2ccc([N+](=O)[O-])cc2)c2ccccc2n1Cc1ccccc1Cl,35,4,101*,-13,-5,4
CCCCN(C(=O)Cc1cccc(F)c1)c1c(N)n(CCC)c(=O)[nH]c1=O,-4,-6,2,3,5,2
SMILES,CHOP inh,PKD1 kinase inh,L major viab,Rad51 HR inh,Arbovirus anti,Wee1 degr inh
COc1ccc(CCN=C(C)C2=C(O)C(c3ccccc3)OC2=O)cc1OC (stereo unspecified),-19,-7,-7,2,15,-3
CC(NCCN(C)C)C(=O)C12CC3CC(CC(C3)C1)C2 (stereo unspecified),-2,.,.,10,.,0
COc1ccccc1NC(=O)Oc1ccc(NC(=O)c2ccco2)cc1,7,-7,52*,-3,-7,5
O=C(NN1C(=O)C2C3c4ccccc4C(c4ccccc43)C2C1=O)C1CC1 (stereo unspecified),-13,-10,-5,-7,-1,0
CN(c1ccccc1)S(=O)(=O)c1cccc(NC(=O)CSc2nncn2C)c1,23,-8,57*,6,1,0
Fc1ccccc1Cc1noc(CN(Cc2ccccn2)CC2CCCO2)n1 (stereo unspecified),12,-6,-5,.,2,2
CCCN(C(=O)CCl)C1=CCCCC1,30,-2,5,.,0,2
COC(=O)C1=C(N)c2c(F)cccc2C1(C#N)c1ccc(F)cc1 (stereo unspecified),28,-7,51*,0,-6,1
CCOc1ccc(-c2cc(CCCC(=O)NCc3cccnc3)no2)cc1,80*,-15,29,-4,-3,-3
O=C(NC1CCCCC1)C(c1ccc2ncccc2c1)N(Cc1ccccc1)C(=O)c1cccs1 (stereo unspecified),16,-5,37,-1,-3,1
Oc1c(C(Nc2nccs2)c2ccc(C(F)(F)F)cc2)ccc2cccnc12 (stereo unspecified),41,-6,100*,.,-9,-2
O=C(CN(C(=O)CSc1nnc(COc2ccccc2)o1)c1ccc(F)cc1)NC1CCCC1,48,-15,19,-1,-10,-1
COc1ccc(/C=C/C(=O)NC(C)(C)C)cc1S(=O)(=O)N1CCOCC1,-7,7,0,-8,-1,6
O=C1CN(C(=O)CNCc2ccccc2)c2ccccc2N1,11,.,.,.,.,6
Cc1cc2cc(CN(Cc3nnnn3C3CCCCC3)CC3CCCO3)c(=O)[nH]c2cc1C (stereo unspecified),50,-4,82*,-9,-11,-2
CC1CC(C)(C)Nc2ccc(N=O)cc21 (stereo unspecified),96*,-3,100*,0,-33,3
CSC1=N/C(=C\c2cccc(F)c2)C(=O)S1,47,4,-4,-2,3,-3
CSCCC(NC(=O)C12CC3CC(CC(C3)C1)C2)C(=O)OCC(=O)c1ccc(C)cc1 (stereo unspecified),51,-8,-5,4,5,-1
CCOc1ccc(C(=O)N(CN2CCCC2=O)c2ccc(C)cc2)cc1,15,2,-4,-3,9,1
CCOC(=O)C1CCN(C/C=C/c2ccccc2OC)CC1,-19,-11,78*,-8,-3,0
CCOc1cccc(NC(=O)C2CC(=O)N(C)C(=Nc3cccc(F)c3)S2)c1 (stereo unspecified),91*,-4,21,-16,-3,-1
Cc1sc(NC(=O)c2ccccc2)c(C(c2ccccn2)N2CCN(CCO)CC2)c1C (stereo unspecified),17,8,3,4,-7,1
Cc1nn(C)c(Cl)c1C(=O)NCC(=O)Nc1ccc(C(C)C)cc1,-8,0,-5,7,4,0
O=C(NCc1ccccc1)c1ccc(S(=O)(=O)C(F)F)cc1,10,-2,2,-5,-8,-2
O=c1c2c3c(sc2nc(N2CCNCC2)n1CCc1ccccc1)CCCCC3,53,.,.,0,.,-1
CC(C)NC(=O)c1c(O)c2ccccc2[nH]c1=O,-5,-22,-8,3,16,0
COc1ccc(C(=O)N2CCC(N3CCN(c4ccccc4)CC3)CC2)cc1,-6,1,91*,-6,-1,4

# Screens as filed in PubChem.
